Assays:
[1] = system: Human immunodeficiency virus 1; test: Ratio of IC50 for multi drug-resistant HIV1 isolate of subtype TM to IC50 for wild type HIV1 isolate ERS104pre; format: functional
Summary of the method: (§1)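 Each assay run in duplicate; values are means (±1 SD) from two or three independent experiments. Fold change is the IC50 against each drug-resistant isolate divided by the IC50 against wild-type HIV-1 ERS104pre.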

[2] = system: Human immunodeficiency virus 1; test: Ratio of IC50 for multi drug-resistant HIV1 isolate of subtype MM to IC50 for wild type HIV1 isolate ERS104pre; format: functional; summary of the method: as §1
[3] = system: Human immunodeficiency virus 1; test: Antiviral activity against wild type HIV1 isolate ERS104pre in PHA-stimulated human PBMC assessed as inhibition of p24 antigen production; format: functional, organism-based; conditions: Human immunodeficiency virus 1, isolate ERS104pre
[4] = system: Human immunodeficiency virus 1; test: Antiviral activity against multi drug-resistant HIV1 isolate of subtype MM in PHA-stimulated human PBMC assessed as inhibition of p24 antigen production; format: functional, organism-based; conditions: Human immunodeficiency virus 1, isolate MM
[5] = system: Human immunodeficiency virus 1; test: Ratio of IC50 for multi drug-resistant HIV1 isolate of subtype G to IC50 for wild type HIV1 isolate ERS104pre; format: functional; summary of the method: as §1
[6] = system: Human immunodeficiency virus 1; test: Antiviral activity against multi drug-resistant HIV1 isolate of subtype G in PHA-stimulated human PBMC assessed as inhibition of p24 antigen production; format: functional, organism-based; conditions: Human immunodeficiency virus 1, isolate G
[7] = system: Human immunodeficiency virus 1; test: Antiviral activity against multi drug-resistant HIV1 isolate of subtype C in PHA-stimulated human PBMC assessed as inhibition of p24 antigen production; format: functional, organism-based; conditions: Human immunodeficiency virus 1, isolate C
[8] = system: Human immunodeficiency virus 1; test: Ratio of IC50 for multi drug-resistant HIV1 isolate of subtype JSL to IC50 for wild type HIV1 isolate ERS104pre; format: functional; summary of the method: as §1
[9] = system: Human immunodeficiency virus 1; test: Ratio of IC50 for multi drug-resistant HIV1 isolate of subtype C to IC50 for wild type HIV1 isolate ERS104pre; format: functional; summary of the method: as §1
[10] = system: Human immunodeficiency virus 1; test: Antiviral activity against multi drug-resistant HIV1 isolate of subtype TM in PHA-stimulated human PBMC assessed as inhibition of p24 antigen production; format: functional, organism-based; conditions: Human immunodeficiency virus 1, isolate TM
Protease = Protease (Human immunodeficiency virus 1, UniProt Q9YQ12); test: Inhibition of HIV1 protease
Chain of Protease (Q9YQ12 whole entry): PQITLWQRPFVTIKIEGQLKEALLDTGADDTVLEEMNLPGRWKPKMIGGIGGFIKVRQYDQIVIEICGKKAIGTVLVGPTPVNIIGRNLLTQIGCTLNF

[11] = system: Human immunodeficiency virus 1; test: Antiviral activity against HIV1 LAI in human MT2 cells after 7 days by MTT assay; format: functional, organism-based; conditions: Human immunodeficiency virus 1, LAI, MT2, 168 h
Summary of the method: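 Human T-lymphoid MT-2 cells were exposed to 100 TCID50 of HIV-1LAI and cultured in the presence of each protease inhibitor. IC50 was determined by MTT assay. Values are means of at least three experiments.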

[12] = system: Human immunodeficiency virus 1; test: Antiviral activity against multi drug-resistant HIV1 isolate of subtype JSL in PHA-stimulated human PBMC assessed as inhibition of p24 antigen production; format: functional, organism-based; conditions: Human immunodeficiency virus 1, isolate JSL

CC(C)CN(C[C@@H](O)[C@H](Cc1ccccc1)NC(=O)O[C@H]1CCOC1)S(=O)(=O)c1ccc(N)cc1
Ratio IC50 [1]: 9 | Ratio IC50 [2]: 7 | IC50 [3]: 45 nM | IC50 [4]: 313 nM | Ratio IC50 [5]: 9 | IC50 [6]: 392 nM | IC50 [7]: 346 nM | Ratio IC50 [8]: 12 | Ratio IC50 [9]: 8 | IC50 [10]: 406 nM

Cc1ccccc1CNC(=O)[C@H]1N(C(=O)[C@@H](O)[C@H](Cc2ccccc2)NC(=O)O[C@H]2CO[C@H]3OCC[C@H]32)CSC1(C)C
Ratio IC50 [1]: 2 | Ratio IC50 [2]: 1 | IC50 [3]: 31 nM | IC50 [4]: 42 nM | Ratio IC50 [5]: 1 | IC50 [6]: 29 nM | IC50 [7]: 61 nM | Ki (Protease): 0.0052 nM | Ratio IC50 [8]: 8 | IC50 [11]: 9 nM | Ratio IC50 [9]: 2 | IC50 [12]: 235 nM | IC50 [10]: 64 nM

COc1ccc(CNC(=O)[C@H]2N(C(=O)[C@@H](O)[C@H](Cc3ccccc3)NC(=O)O[C@H]3CO[C@H]4OCC[C@H]43)CSC2(C)C)c(C)c1
Ki (Protease): 2.03 nM | IC50 [11]: 51 nM

Cc1ccccc1CNC(=O)[C@H]1N(C(=O)[C@@H](O)[C@H](Cc2ccccc2)NC(=O)O[C@@H]2CCOCOC2)CSC1(C)C
Ki (Protease): 0.78 nM

Cc1ccccc1CNC(=O)[C@H]1N(C[C@@H](O)[C@H](Cc2ccccc2)NC(=O)O[C@H]2CO[C@H]3OCC[C@H]32)CSC1(C)C
Ki (Protease): 2.6 nM

Cc1ccccc1CNC(=O)[C@H]1N(C(=O)[C@@H](O)[C@H](Cc2ccccc2)NC(=O)O[C@@H]2C[C@@H]3CCO[C@@H]3C2)CSC1(C)C
Ki (Protease): 0.29 nM | IC50 [11]: 13 nM

Cc1ccccc1CNC(=O)[C@H]1N(C(=O)[C@@H](O)[C@H](Cc2ccccc2)NC(=O)O[C@@H]2C[C@@H]3OCO[C@@H]3C2)CSC1(C)C
Ki (Protease): 0.65 nM

Cc1cc(N)ccc1CNC(=O)[C@H]1N(C(=O)[C@@H](O)[C@H](Cc2ccccc2)NC(=O)O[C@H]2CO[C@H]3OCC[C@H]32)CSC1(C)C
Ki (Protease): 1.01 nM | IC50 [11]: 530 nM

Cc1cc(CO)ccc1CNC(=O)[C@H]1N(C(=O)[C@@H](O)[C@H](Cc2ccccc2)NC(=O)O[C@H]2CO[C@H]3OCC[C@H]32)CSC1(C)C
Ki (Protease): 0.31 nM | IC50 [11]: 230 nM

Cc1ccccc1CNC(=O)[C@H]1N(C[C@@H](O)[C@H](Cc2ccccc2)NC(=O)O[C@H]2CCOC2)CSC1(C)C
Ki (Protease): 86.2 nM

Cc1ccccc1CNC(=O)[C@H]1N(C(=O)[C@@H](O)[C@H](Cc2ccccc2)NC(=O)O[C@H]2CCOC2)CSC1(C)C
Ki (Protease): 0.21 nM | IC50 [11]: 20 nM

COC(=O)N[C@H](C(=O)N[C@@H](Cc1ccccc1)[C@@H](O)CN(Cc1ccc(-c2ccccn2)cc1)NC(=O)[C@@H](NC(=O)OC)C(C)(C)C)C(C)(C)C [ATAZANAVIR]
Ratio IC50 [1]: 16 | Ratio IC50 [2]: 13 | IC50 [3]: 3 nM | IC50 [4]: 40 nM | Ratio IC50 [5]: 10 | IC50 [6]: 29 nM | IC50 [7]: 45 nM | Ratio IC50 [8]: 212 | Ratio IC50 [9]: 15 | IC50 [12]: 635 nM | IC50 [10]: 47 nM
